Experimental data as given in ChEMBL document CHEMBL4680305, “Synthesis and biological evaluation of all possible inosine-mixed cyclic dinucleotides that activate different hSTING variants” (Bioorg Med Chem, 2021).
Calls of active or inactive are those of the source. The calls are words filed in the database; no cut-off is given here.

Test system: HEK293T
Assay: Activation of human STING R232H mutant expressed in HEK293T cells assessed as increase IFN-beta activity at 5 uM […] by dual-luciferase reporter gene assay
Assay type: cell-based
Conditions: filed as activator
Method in brief: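 HEK293T cells were co-transfected using polyjet with pcDNA3.1-hSTING R232H (50 ng), pGL3-IFNβ firefly reporter (400 ng) and pGL4.74-Rluc-TK (50 ng). After 24 h, cells were stimulated with 5 µM CDN for 30 min in digitonin buffer (10 µg/mL digitonin, 1 mM ATP, 0.1 mM GTP, HEPES/KCl/MgCl2), then put back in normal medium. Lysates were taken 12 h later for dual-luciferase readout; mean ± s.e.m., n = 5.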

Row | Structure (SMILES) | Activity
1 | Nc1ccn([C@@H]2O[C@@H]3COP(=O)(O)O[C@H]4[C@@H](O)[C@H](n5cnc6c(=O)[nH]cnc65)O[C@@H]4COP(=O)(O)O[C@@H]2[C@@H]3O)c(=O)n1 | Active
2 | O=c1[nH]cnc2c1ncn2[C@@H]1O[C@@H]2COP(=O)(O)O[C@@H]3[C@H](O)[C@@H](COP(=O)(O)O[C@@H]1[C@@H]2O)O[C@H]3n1cnc2c(=O)[nH]cnc21 | Active
3 | Nc1ccn([C@@H]2O[C@@H]3COP(=O)(O)O[C@@H]4[C@H](O)[C@@H](COP(=O)(O)O[C@@H]2[C@@H]3O)O[C@H]4n2cnc3c(=O)[nH]cnc32)c(=O)n1 | Active
4 | Nc1nc2c(ncn2[C@@H]2O[C@@H]3COP(=O)(O)O[C@@H]4[C@H](O)[C@@H](COP(=O)(O)O[C@@H]2[C@@H]3O)O[C@H]4n2cnc3c(=O)[nH]cnc32)c(=O)[nH]1 | Active
5 | O=c1[nH]cnc2c1ncn2[C@@H]1O[C@@H]2COP(=O)(O)O[C@@H]3[C@H](O)[C@@H](COP(=O)(O)O[C@H]2[C@H]1O)O[C@H]3n1cnc2c(=O)[nH]cnc21 | Active
6 | Nc1ncnc2c1ncn2[C@@H]1O[C@@H]2COP(=O)(O)O[C@H]3[C@@H](O)[C@H](n4cnc5c(O)ncnc54)O[C@@H]3COP(=O)(O)O[C@@H]1[C@@H]2O | Active
7 | O=c1ccn([C@@H]2O[C@@H]3COP(=O)(O)O[C@@H]4[C@H](O)[C@@H](COP(=O)(O)O[C@@H]2[C@@H]3O)O[C@H]4n2cnc3c(=O)[nH]cnc32)c(=O)[nH]1 | Active
8 | Nc1ncnc2c1ncn2[C@@H]1O[C@@H]2COP(=O)(O)O[C@@H]3[C@H](O)[C@@H](COP(=O)(O)O[C@H]2[C@H]1O)O[C@H]3n1cnc2c(=O)[nH]cnc21 | Active
9 | Nc1ncnc2c1ncn2[C@@H]1O[C@@H]2COP(=O)(O)O[C@@H]3[C@H](O)[C@@H](COP(=O)(O)O[C@@H]1[C@@H]2O)O[C@H]3n1cnc2c(O)ncnc21 | Active

Molecular target: Stimulator of interferon genes protein (Homo sapiens, UniProt Q86WV6)
Sequence (Q86WV6 whole entry): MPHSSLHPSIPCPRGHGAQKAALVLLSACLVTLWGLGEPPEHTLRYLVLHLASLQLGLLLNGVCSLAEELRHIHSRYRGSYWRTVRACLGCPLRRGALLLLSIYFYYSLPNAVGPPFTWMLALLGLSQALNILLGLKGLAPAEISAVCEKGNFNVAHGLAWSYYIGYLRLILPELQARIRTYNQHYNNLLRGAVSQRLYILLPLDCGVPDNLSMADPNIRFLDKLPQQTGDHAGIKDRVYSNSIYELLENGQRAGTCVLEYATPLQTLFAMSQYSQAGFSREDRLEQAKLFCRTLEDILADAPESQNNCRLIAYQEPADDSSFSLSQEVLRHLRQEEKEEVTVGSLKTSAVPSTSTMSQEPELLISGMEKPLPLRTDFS
Assay: Binding affinity to wild-type human STING-CTD (139-379) expressed in Escherichia coli BL21(D Escherichia ) cells by isothermal titration calorimetry
Conditions: not given

Row | Kd [µM] | Structure (SMILES)
10 | 19.5 | O=c1[nH]cnc2c1ncn2[C@@H]1O[C@@H]2COP(=O)(O)O[C@H]3[C@@H](O)[C@H](n4cnc5c(=O)[nH]cnc54)O[C@@H]3COP(=O)(O)O[C@H]2[C@H]1O

Test system: not listed separately
Assay: Stability of compound in presence of 20% FBS
Conditions: not given
Method in brief: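 CDN at 0.1 µg/µL was incubated at 37 °C in 20% FBS with 20 mM PBS pH 7.4 and 5 mM MgCl2, against a water control. Aliquots taken at various time points were quenched with EDTA pH 8.0 and centrifuged. They were analysed by HPLC with UV at 254 nm, using 10 mM TEAA/MeCN mobile phase at 25 °C.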

Row | Structure (SMILES) | Stability
11 | Nc1ncnc2c1ncn2[C@@H]1O[C@@H]2COP(=O)(O)O[C@H]3[C@@H](O)[C@H](n4cnc5c(O)ncnc54)O[C@@H]3COP(=O)(O)O[C@H]2[C@H]1O | Stable
